# Reference: ChEMBL document CHEMBL5058577, “EUbOPEN Chemogenomics Library 2 (Multiplex)” (2022)
# Tested on: Fibroblast
# Assay: Multiplex assay against human fibroblast
# Assay type: toxicity, cell-based
# Outline: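 Live cells carried four stains from seeding: Hoechst33342, BioTracker Green Microtubule Cytoskeleton Dye, MitoTracker Red and Annexin V Alexa Fluor 680. They were imaged on a CQ1 microscope at 37°C and 5% CO2 after compound addition. Using CellPathfinder machine-learning gating, cells were split into Hoechst high-intensity objects or normal cells, normal cells into healthy, pyknosed or fragmented nuclei, and pyknosed cells into mitotic or apoptotic; tubulin, mitochondrial-mass and membrane-permeability phenotypes are per cents of healthy-nucleus cells.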
# [1] = 12 h, 1 µM, compound concentration 1 uM, replicate 1
# [2] = 12 h, 1 µM, compound concentration 1 uM, replicate 2
# [3] = 12 h, 10 µM, compound concentration 10 uM, replicate 1
# [4] = 12 h, 10 µM, compound concentration 10 uM, replicate 2
# [5] = 24 h, 1 µM, compound concentration 1 uM, replicate 1
# [6] = 24 h, 1 µM, compound concentration 1 uM, replicate 2
# [7] = 24 h, 10 µM, compound concentration 10 uM, replicate 1
# [8] = 24 h, 10 µM, compound concentration 10 uM, replicate 2
# [9] = 48 h, 1 µM, compound concentration 1 uM, replicate 1
# [10] = 48 h, 1 µM, compound concentration 1 uM, replicate 2
# [11] = 48 h, 10 µM, compound concentration 10 uM, replicate 1
# [12] = 48 h, 10 µM, compound concentration 10 uM, replicate 2
structure (smiles),measurement,setting,value
N[C@@]1(C(=O)O)CO[C@H]2[C@H](C(=O)O)[C@H]21 [LY-379268],Population Apoptotic (%),[1],22%
same,Population Fragmented Nuclei (%),[1],17%
same,Population Healthy Nuclei (%),[1],70%
same,Population Hoechst High Intensity Objects (%),[1],1%
same,Population Membrane Permeable-Phenotype (%),[1],0%
same,Population Mitochondria Different-Phenotype (%),[1],2%
same,Population Mitotic Cells (%),[1],77%
same,Population Normal (%),[1],98%
same,Population Pyknosed Nuclei (%),[1],11%
same,Population Tubulin-Different-Phenotype (%),[1],25%
same,Total Cell Count,[1],156
same,Population Apoptotic (%),[2],44%
same,Population Fragmented Nuclei (%),[2],33%
same,Population Healthy Nuclei (%),[2],43%
same,Population Hoechst High Intensity Objects (%),[2],10%
same,Population Membrane Permeable-Phenotype (%),[2],5%
same,Population Mitochondria Different-Phenotype (%),[2],1%
same,Population Mitotic Cells (%),[2],55%
same,Population Normal (%),[2],89%
same,Population Pyknosed Nuclei (%),[2],22%
same,Population Tubulin-Different-Phenotype (%),[2],45%
same,Total Cell Count,[2],145
same,Population Apoptotic (%),[3],29%
same,Population Fragmented Nuclei (%),[3],15%
same,Population Healthy Nuclei (%),[3],69%
same,Population Hoechst High Intensity Objects (%),[3],3%
same,Population Membrane Permeable-Phenotype (%),[3],0%
same,Population Mitochondria Different-Phenotype (%),[3],3%
same,Population Mitotic Cells (%),[3],70%
same,Population Normal (%),[3],96%
same,Population Pyknosed Nuclei (%),[3],14%
same,Population Tubulin-Different-Phenotype (%),[3],19%
same,Total Cell Count,[3],187
same,Population Apoptotic (%),[4],21%
same,Population Healthy Nuclei (%),[4],51%
same,Population Membrane Permeable-Phenotype (%),[4],4%
same,Population Mitochondria Different-Phenotype (%),[4],1%
same,Population Mitotic Cells (%),[4],78%
same,Population Pyknosed Nuclei (%),[4],33%
same,Population Tubulin-Different-Phenotype (%),[4],47%
same,Total Cell Count,[4],128
same,Population Apoptotic (%),[5],36%
same,Population Fragmented Nuclei (%),[5],16%
same,Population Healthy Nuclei (%),[5],70%
same,Population Hoechst High Intensity Objects (%),[5],0%
same,Population Membrane Permeable-Phenotype (%),[5],0%
same,Population Mitochondria Different-Phenotype (%),[5],5%
same,Population Mitotic Cells (%),[5],63%
same,Population Normal (%),[5],99%
same,Population Pyknosed Nuclei (%),[5],12%
same,Population Tubulin-Different-Phenotype (%),[5],23%
same,Total Cell Count,[5],152
same,Population Apoptotic (%),[6],47%
same,Population Fragmented Nuclei (%),[6],40%
same,Population Healthy Nuclei (%),[6],41%
same,Population Hoechst High Intensity Objects (%),[6],10%
same,Population Membrane Permeable-Phenotype (%),[6],4%
same,Population Mitochondria Different-Phenotype (%),[6],10%
same,Population Mitotic Cells (%),[6],52%
same,Population Normal (%),[6],89%
same,Population Pyknosed Nuclei (%),[6],18%
same,Population Tubulin-Different-Phenotype (%),[6],60%
same,Total Cell Count,[6],125
same,Population Apoptotic (%),[7],66%
same,Population Fragmented Nuclei (%),[7],14%
same,Population Healthy Nuclei (%),[7],75%
same,Population Hoechst High Intensity Objects (%),[7],5%
same,Population Membrane Permeable-Phenotype (%),[7],0%
same,Population Mitochondria Different-Phenotype (%),[7],3%
same,Population Mitotic Cells (%),[7],33%
same,Population Normal (%),[7],94%
same,Population Pyknosed Nuclei (%),[7],10%
same,Population Tubulin-Different-Phenotype (%),[7],19%
same,Total Cell Count,[7],189
same,Population Apoptotic (%),[8],22%
same,Population Fragmented Nuclei (%),[8],17%
same,Population Healthy Nuclei (%),[8],53%
same,Population Hoechst High Intensity Objects (%),[8],6%
same,Population Membrane Permeable-Phenotype (%),[8],2%
same,Population Mitochondria Different-Phenotype (%),[8],0%
same,Population Mitotic Cells (%),[8],77%
same,Population Normal (%),[8],93%
same,Population Pyknosed Nuclei (%),[8],28%
same,Population Tubulin-Different-Phenotype (%),[8],44%
same,Total Cell Count,[8],133
same,Population Apoptotic (%),[9],76%
same,Population Fragmented Nuclei (%),[9],22%
same,Population Healthy Nuclei (%),[9],68%
same,Population Hoechst High Intensity Objects (%),[9],3%
same,Population Membrane Permeable-Phenotype (%),[9],0%
same,Population Mitochondria Different-Phenotype (%),[9],5%
same,Population Mitotic Cells (%),[9],23%
same,Population Normal (%),[9],96%
same,Population Pyknosed Nuclei (%),[9],8%
same,Population Tubulin-Different-Phenotype (%),[9],26%
same,Total Cell Count,[9],156
same,Population Apoptotic (%),[10],50%
same,Population Fragmented Nuclei (%),[10],33%
same,Population Healthy Nuclei (%),[10],55%
same,Population Hoechst High Intensity Objects (%),[10],11%
same,Population Membrane Permeable-Phenotype (%),[10],4%
same,Population Mitochondria Different-Phenotype (%),[10],7%
same,Population Mitotic Cells (%),[10],50%
same,Population Normal (%),[10],88%
same,Population Pyknosed Nuclei (%),[10],11%
same,Population Tubulin-Different-Phenotype (%),[10],59%
same,Total Cell Count,[10],136
same,Population Apoptotic (%),[11],62%
same,Population Fragmented Nuclei (%),[11],14%
same,Population Healthy Nuclei (%),[11],72%
same,Population Hoechst High Intensity Objects (%),[11],1%
same,Population Membrane Permeable-Phenotype (%),[11],0%
same,Population Mitochondria Different-Phenotype (%),[11],0%
same,Population Mitotic Cells (%),[11],37%
same,Population Normal (%),[11],98%
same,Population Pyknosed Nuclei (%),[11],13%
same,Population Tubulin-Different-Phenotype (%),[11],19%
same,Total Cell Count,[11],179
same,Population Apoptotic (%),[12],42%
same,Population Fragmented Nuclei (%),[12],27%
same,Population Healthy Nuclei (%),[12],56%
same,Population Hoechst High Intensity Objects (%),[12],7%
same,Population Membrane Permeable-Phenotype (%),[12],10%
same,Population Mitochondria Different-Phenotype (%),[12],5%
same,Population Mitotic Cells (%),[12],57%
same,Population Normal (%),[12],92%
same,Population Pyknosed Nuclei (%),[12],16%
same,Population Tubulin-Different-Phenotype (%),[12],47%
same,Total Cell Count,[12],140
